Consider seven compounds from ChEMBL document CHEMBL3632484, “Synthesis and preliminary biological evaluation of a small library of hybrid compounds based on Ugi isocyanide multicomponent reactions with a marine natural product scaffold” (Bioorg Med Chem Lett, 2015).

The nature of data set [1]: Selectivity index, ratio of IC50 for African green monkey Vero cells to IC50 for chloroquine-susceptible Plasmodium falciparum 3D7. The following applies: read-out: Ratio IC50. The class given is toxicity, cell-based. The procedure, abridged:
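Index calculated as Vero cell IC50 divided by the IC50 against chloroquine-susceptible P. falciparum 3D7. The 3D7 IC50 is the concentration giving 50% parasite survival, reported in nM as the mean ± standard error of three experiments.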

Data set [2] in a line: Antineuroinflammatory activity in LPS-primed rat neonatal microglia assessed as inhibition of PMA-stimulated release of TXB2 after 70 mins. The class given is functional. The procedure, abridged:
(§1)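 Rat microglia primed with E. coli LPS, then stimulated with PMA (1 μM) for 70 min. Release of superoxide (O2–) and of TXB2 is measured, and the IC50 is the concentration that inhibits release. Short-term viability is checked in parallel by LDH release (LDH50 = 50% of total cellular LDH). Data come from 1–4 independent experiments.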

In data set [3] the test system is Mycobacterium tuberculosis. Description: Antimycobacterial activity against Mycobacterium tuberculosis H37Rv ATCC 27294 by microplate alamar blue assay. Format: functional. A digest of the protocol:
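Minimum inhibitory concentration by microplate Alamar blue assay against the H37Rv laboratory strain, reported in μg/mL as the mean of three experiments.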

The subject of the next data set is Vero. Put plainly: Cytotoxicity against African green monkey Vero cells. Format: cell-based. The following applies: Chlorocebus sabaeus. A digest of the protocol:
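IC50 in mammalian Vero cells, reported in nM as the mean of three experiments.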

Data set [4] can be described thus: Antineuroinflammatory activity in LPS-primed rat neonatal microglia assessed as inhibition of PMA-stimulated release of O2- after 70 mins. Format: functional. A digest of the protocol: as §1
The nature of data set [5]: Cytotoxicity against rat neonatal microglia assessed as cell viability by lactate dehydrogenase release assay. The following applies: read-out: LD50 (the source's name). The procedure, abridged: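 Rat microglia were primed with E. coli LPS and then stimulated with PMA (1 μM) for about 70 min. LDH release was measured as short-term viability. LDH50 is the concentration causing release of 50% of the total cellular LDH content. Data come from 1–4 independent experiments.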

The subject of the next data set is Plasmodium falciparum. Put plainly: Antiplasmodial activity against chloroquine-susceptible Plasmodium falciparum 3D7 infected in human O+ erythrocytes after 72 hrs by SYBR Green based parasite proliferation assay. The class given is functional, organism-based. The note with it: 3D7, 72 h.

Each structure is given as a SMILES string. pIC50: −log10 of the molar value. ≈ marks a conversion by molar mass, not a printed value.

With `[C-]#[N+][C@@]12CCC(=C)[C@H]3[C@H](CC(C)(C)NC(=O)CN(CCC(C)C)C(=O)c4ccncc4)C[C@H](C)[C@@H](CC[C@@H]1C)[C@@H]32`, the selectivity ratio in data set [1] turned out to be 1720. The negative-log IC50 (pIC50) in data set [2] was 5.52; in the data set with Vero, 4.70; in data set [4] it was less than 5.00; in the data set with Plasmodium falciparum, 7.94. Moreover, in data set [3], the minimal inhibitory concentration (MIC) worked out at 14.9 µg/mL (≈ 27.2 µM). The CC50 in data set [5] was greater than 10 µM.
As to `[C-]#[N+][C@@]12CCC(=C)[C@H]3[C@H](CC(C)(C)NC(=O)CN(CCNc4ccnc5cc(Cl)ccc45)C(C)=O)C[C@H](C)[C@@H](CC[C@@H]1C)[C@@H]32`, the selectivity ratio in data set [1] is 2570. Moreover, the pIC50 in data set [2] was 6.10; in the data set on Vero, 4.54; in data set [4] it was 5.77; in the data set on Plasmodium falciparum it was 7.95. In data set [3], this compound yielded an MIC of 17.9 µg/mL (≈ 29 µM). The CC50 in data set [5] stood at 5 µM.
With `[C-]#[N+][C@@]12CCC(=C)[C@H]3[C@H](CC(C)(C)NC(=O)CN(CCNc4ccnc5cc(Cl)ccc45)C(=O)c4ccncc4)C[C@H](C)[C@@H](CC[C@@H]1C)[C@@H]32`, the selectivity ratio in data set [1] was found to be 7150. Also, the pIC50 in data set [2] is 6.05; in the data set with Vero, 4.59; in data set [4] it was 5.30; in the data set on Plasmodium falciparum it was 8.44. Moreover, inhibition of growth in data set [3] (MIC) required 52 µg/mL (≈ 76.3 µM). Further, in data set [5], the CC50 amounted to 5 µM.
`[C-]#[N+][C@@]12CCC(=C)[C@H]3[C@H](CC(C)(C)NC(=O)CNC(=O)c4ccncc4)C[C@H](C)[C@@H](CC[C@@H]1C)[C@@H]32`: the results for the negative-log IC50 (pIC50) (in data set [2]; in data set [4]; in the data set on Plasmodium falciparum) were 5.96, less than 5.00 and 8.20, respectively. For the same compound, the minimal inhibitory concentration (MIC) in data set [3] turned out to be 102 µg/mL (≈ 214 µM). The CC50 in data set [5] is greater than 10 µM.
Regarding `[C-]#[N+][C@@]12CCC(=C)[C@H]3[C@H](CC(C)(C)NC(=O)C(c4ccccc4)N(CCC(C)C)C(=O)c4ccncc4)C[C@H](C)[C@@H](CC[C@@H]1C)[C@@H]32` (mixture of isomers), the selectivity ratio in data set [1] was found to be 3780. The pIC50 in data set [2] was 7.00; in the data set on Vero, 4.31; in data set [4] it was less than 5.00; in the data set on Plasmodium falciparum, 7.89. Also, in data set [3], inhibition of growth (MIC) required 56.4 µg/mL. The CC50 in data set [5] was greater than 10 µM.
In the case of `[C-]#[N+]C(C)(C)C[C@@H]1C[C@H](C)[C@H]2CC[C@H](C)[C@@]3([N+]#[C-])CCC(=C)[C@@H]1[C@H]23` [DIISOCYANOAMPHILECTENE], the selectivity ratio in data set [1] came out at 83100. In addition, the pIC50 is 6.64 in data set [2], 4.00 in the data set with Vero, less than 5.00 in data set [4] and 8.92 in the data set with Plasmodium falciparum. In addition, the minimum inhibitory concentration (MIC) in data set [3] came out at 3.2 µg/mL (≈ 9.86 µM). In data set [5], the CC50 was greater than 10 µM.
In data set [3], `NNC(=O)c1ccncc1` [ISONIAZID] came in with an MIC of 0.44 µg/mL (≈ 3.21 µM).
